According to ChEMBL document CHEMBL1152744, “Select pyrimidinones inhibit the propagation of the malarial parasite, Plasmodium falciparum” (Bioorg Med Chem, 2009):

Columns and labels:
[1] = target: Heat shock 70 kDa protein 1A (Homo sapiens) (UniProt P0DMV8); assay: Effect on human HSPA1A ATPase activity assessed as fold change in Kcat at 100 uM relative to control
Procedure, shortened: (§1)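 Single-turnover ATPase assay measuring kCAT of recombinant P. falciparum Hsp70 (E. coli Rosetta 2, Ni-chelate then Q-Sepharose purified), yeast Ssa1, or human HSPA1A (E. coli-expressed, untagged or His6). Optional J-domain partners: Hlj1 1.1 μM; Ydj1 0.045 μM with Ssa1, 0.9 μM with Pf or human Hsp70. Compound at 100 μM final; activity expressed as a fraction of the DMSO-only reaction under the same conditions, set to 1.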

Plasmodium falciparum [2] = assay: Effect on Plasmodium falciparum Hsp70 ATPase activity assessed as fold change in Kcat at 100 uM relative to control; procedure, shortened: as §1
[3] = target: Heat shock 70 kDa protein 1A (Homo sapiens) (UniProt P0DMV8); assay: Inhibition of human HSPA1A ATPase activity assessed as residual enzyme activity at 300 uM relative to control
Procedure, shortened: (§2)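 Steady-state ATPase assay with P. falciparum Hsp70, yeast Ssa1 or human Hsp70. Compound at 300 μM final; activity standardized to an equal volume of DMSO, set to 1. Values are means of 6 independent experiments, ±SD where shown.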

[4] = target: Heat shock 70 kDa protein 1A (Homo sapiens) (UniProt P0DMV8); assay: Effect on human HSPA1A ATPase activity assessed as fold change in Kcat at 100 uM presence of J-domain containing yeast Ydj1 co-chaperone relative to control; procedure, shortened: as §1
Plasmodium falciparum [5] = assay: Antimalarial activity against chloroquine-resistant Plasmodium falciparum Dd2 infected human erythrocytes after 72 hrs by [3H]hypoxanthine uptake; type: functional, organism-based
Procedure, shortened: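 Asexual blood-stage P. falciparum Dd2 (chloroquine-resistant) in human erythrocytes, exposed to compound for 72 h, with [3H]hypoxanthine added for the last 24 h. Dose-response series were run, and IC50 was calculated by linear regression on the linear portions of plotted uptake values. Chloroquine was included as an internal control.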

Plasmodium falciparum [6] = assay: Effect on Plasmodium falciparum Hsp70 ATPase activity assessed as fold change in Kcat at 100 uM in presence of J-domain containing yeast HlJ1 co-chaperone relative to control; procedure, shortened: as §1
[7] = target: Heat shock protein SSA1 (Saccharomyces cerevisiae S288c) (UniProt P10591); assay: Inhibition of Saccharomyces cerevisiae Ssa1 ATPase activity assessed as residual enzyme activity at 300 uM relative to control; procedure, shortened: as §2
Heat shock protein SSA1 (Saccharomyces cerevisiae S288c), sequence (P10591 whole entry): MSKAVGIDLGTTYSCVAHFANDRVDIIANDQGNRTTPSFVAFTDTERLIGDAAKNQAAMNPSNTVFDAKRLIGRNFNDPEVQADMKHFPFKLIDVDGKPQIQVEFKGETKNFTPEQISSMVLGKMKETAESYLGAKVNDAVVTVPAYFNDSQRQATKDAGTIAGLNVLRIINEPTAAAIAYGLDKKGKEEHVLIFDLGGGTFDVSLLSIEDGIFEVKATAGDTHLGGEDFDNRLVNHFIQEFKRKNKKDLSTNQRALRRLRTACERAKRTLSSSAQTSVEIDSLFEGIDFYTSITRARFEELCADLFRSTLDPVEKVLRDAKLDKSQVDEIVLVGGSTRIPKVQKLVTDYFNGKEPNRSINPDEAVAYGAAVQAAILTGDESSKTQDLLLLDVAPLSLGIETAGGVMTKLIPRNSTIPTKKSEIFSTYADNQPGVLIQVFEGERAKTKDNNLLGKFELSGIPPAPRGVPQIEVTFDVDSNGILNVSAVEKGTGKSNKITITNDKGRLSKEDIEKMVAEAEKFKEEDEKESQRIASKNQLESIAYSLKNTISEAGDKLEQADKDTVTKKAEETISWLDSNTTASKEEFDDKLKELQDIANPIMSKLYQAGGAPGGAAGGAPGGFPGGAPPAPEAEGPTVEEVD

[8] = target: Heat shock protein SSA1 (Saccharomyces cerevisiae S288c) (UniProt P10591); assay: Effect on Saccharomyces cerevisiae Ssa1 ATPase activity assessed as fold change in Kcat at 100 uM in presence of J-domain containing yeast HlJ1 co-chaperone relative to control; procedure, shortened: as §1
Plasmodium falciparum [9] = assay: Antimalarial activity against chloroquine-resistant Plasmodium falciparum Dd2 infected human erythrocytes at 5 uM after 72 hrs as inhibition of [3H]hypoxanthine uptake; type: functional
Procedure, shortened: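 Single-point screen of Dd2 asexual blood stages in human red cells at final concentrations of 1 μM and 5 μM, with 72 h drug exposure and [3H]hypoxanthine pulse over the final 24 h. Read-out was percent inhibition of label uptake. Compounds giving >50% inhibition at 5 μM were re-screened.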

[10] = target: Heat shock protein SSA1 (Saccharomyces cerevisiae) (UniProt P10591); assay: Effect on yeast Hsp70 Ssa1 ATPase activity assessed as fold change in Kcat at 100 uM relative to control
[11] = target: Heat shock 70 kDa protein 1A (Homo sapiens) (UniProt P0DMV8); assay: Effect on human HSPA1A ATPase activity assessed as fold change in Kcat at 100 uM in presence of J-domain containing Hdj1 co-chaperone relative to control
[12] = Cytotoxicity against human WI38 cells; type: cell-based, WI-38
Procedure, shortened: (§3)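 GI50 measured in HepG2 hepatocellular carcinoma and WI-38 embryonic diploid lung cells, calculated relative to a DMSO (negative) control.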

[13] = Cytotoxicity against human HepG2 cells; type: cell-based; procedure, shortened: as §3
[14] = target: Heat shock protein SSA1 (Saccharomyces cerevisiae S288c) (UniProt P10591); assay: Effect on Saccharomyces cerevisiae Ssa1 ATPase activity assessed as fold change at 100 uM in Kcat relative to control; procedure, shortened: as §1
[15] = target: Heat shock protein SSA1 (Saccharomyces cerevisiae S288c) (UniProt P10591); assay: Effect on Saccharomyces cerevisiae Ssa1 ATPase activity assessed as fold change in Kcat at 100 uM in presence of J-domain containing yeast Ydj1 co-chaperone relative to control; procedure, shortened: as §1
[16] = target: Heat shock 70 kDa protein (Plasmodium falciparum) (UniProt P11144); assay: Inhibition of Plasmodium falciparum Hsp70 ATPase activity assessed as residual enzyme activity at 300 uM relative to control; procedure, shortened: as §2
Heat shock 70 kDa protein (Plasmodium falciparum), sequence (P11144 whole entry): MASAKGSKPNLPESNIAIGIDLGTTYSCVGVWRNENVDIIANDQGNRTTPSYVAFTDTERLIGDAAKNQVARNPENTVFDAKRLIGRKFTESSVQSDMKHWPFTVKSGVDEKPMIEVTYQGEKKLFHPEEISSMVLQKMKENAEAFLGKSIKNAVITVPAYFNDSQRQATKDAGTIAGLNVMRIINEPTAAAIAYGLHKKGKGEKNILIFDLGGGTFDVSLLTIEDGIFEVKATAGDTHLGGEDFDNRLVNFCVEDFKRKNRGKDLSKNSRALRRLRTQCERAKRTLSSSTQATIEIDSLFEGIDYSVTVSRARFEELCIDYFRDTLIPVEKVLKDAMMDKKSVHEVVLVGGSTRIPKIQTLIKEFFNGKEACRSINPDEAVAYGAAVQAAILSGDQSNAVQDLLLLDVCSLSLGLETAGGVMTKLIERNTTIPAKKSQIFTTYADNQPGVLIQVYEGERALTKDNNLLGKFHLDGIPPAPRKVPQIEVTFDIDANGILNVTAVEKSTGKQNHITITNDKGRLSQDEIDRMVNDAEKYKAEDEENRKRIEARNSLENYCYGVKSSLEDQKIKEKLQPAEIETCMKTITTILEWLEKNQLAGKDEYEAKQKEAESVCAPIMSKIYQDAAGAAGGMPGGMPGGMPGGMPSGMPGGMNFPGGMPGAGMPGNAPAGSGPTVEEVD

[17] = target: Heat shock 70 kDa protein 1A (Homo sapiens) (UniProt P0DMV8); assay: Inhibition of human Hsp70 ATPase activity assessed as reduction of rate of ATP hydrolysis; parameters: scale not given: the % may be the effect or the level left

Heat shock 70 kDa protein 1A (Homo sapiens), sequence (P0DMV8 2-641 limits assumed): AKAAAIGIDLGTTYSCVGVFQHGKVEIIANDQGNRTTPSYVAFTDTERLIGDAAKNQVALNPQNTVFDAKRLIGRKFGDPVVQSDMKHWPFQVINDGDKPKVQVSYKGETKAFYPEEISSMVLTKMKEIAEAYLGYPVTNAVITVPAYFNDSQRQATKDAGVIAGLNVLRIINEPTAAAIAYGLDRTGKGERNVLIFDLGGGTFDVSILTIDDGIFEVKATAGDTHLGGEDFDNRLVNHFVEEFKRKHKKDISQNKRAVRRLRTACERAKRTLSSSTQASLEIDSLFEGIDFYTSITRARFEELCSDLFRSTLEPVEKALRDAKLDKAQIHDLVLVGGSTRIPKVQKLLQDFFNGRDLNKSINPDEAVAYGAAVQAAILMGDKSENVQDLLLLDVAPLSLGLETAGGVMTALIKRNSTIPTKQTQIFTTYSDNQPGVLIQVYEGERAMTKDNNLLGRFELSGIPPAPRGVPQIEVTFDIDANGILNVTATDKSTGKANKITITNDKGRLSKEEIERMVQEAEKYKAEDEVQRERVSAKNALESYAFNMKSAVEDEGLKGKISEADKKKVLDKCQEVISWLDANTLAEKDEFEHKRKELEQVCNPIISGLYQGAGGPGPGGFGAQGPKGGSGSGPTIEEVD

Compound | fold change (FC) [1] | fold change (FC) (Plasmodium falciparum [2]) | fold change (FC) [3] | fold change (FC) [4] | IC50 (Plasmodium falciparum [5]) | fold change (FC) (Plasmodium falciparum [6]) | fold change (FC) [7] | fold change (FC) [8] | inhibition at 5 µM (Plasmodium falciparum [9]) | fold change (FC) [10] | fold change (FC) [11] | GI50 [12] | GI50 [13] | fold change (FC) [14] | fold change (FC) [15] | fold change (FC) [16] | Activity [17]
CC1=C(C(=O)OCc2ccccc2)C(c2ccc([N+](=O)[O-])cc2)NC(=O)N1CCCC(=O)N(CCN1CCOCC1)C(C(=O)NC(C)(C)C)c1ccc(-c2ccccc2)cc1 (configuration not stated) | 2 | 2.2 | 0.82 | -1.1 | 800 nM | 1.4 | 0.75 | 1 | > 50% | 1.2 | 2.9 | > 10000 nM | > 10000 nM | 1.2 | -1.5 | 0.72 | 
CCOC(=O)C1=C(C)N(Cc2ccccc2)C(=O)NC1c1ccccc1OS(=O)(=O)c1ccccc1[N+](=O)[O-] (configuration not stated) | 3.6 | 6.5 | 0.74 | -1.2 | 100 nM | 1.4 | 1.1 | 1 | > 50% | 2.1 | 3.5 | > 10000 nM | > 10000 nM | 2.1 | -1.3 | 0.99 | 30%
CCOC(=O)C1=C(C)N(CCCC(=O)NCCn2c(-c3ccccc3)cc(C(=O)OC)c2C)C(=O)NC1c1ccc([N+](=O)[O-])cc1 (configuration not stated) | 2 | 3.7 | 0.8 | -1.2 | 30 nM | 1.5 | 0.89 | -1.6 | > 50% | -1.3 | 4.3 | > 10000 nM | > 10000 nM | -1.3 | -1.6 | 1.02 | 
COC(=O)C1=C(Cc2ccccc2)NC(=O)NC1c1ccc2ccccc2c1 (configuration not stated) | 1.3 | 1.4 | 0.7 | -1.2 | 300 nM | -1.2 | 1.2 | -1.2 | > 50% | 2 | 2.5 | > 10000 nM | > 10000 nM | 2 | -1.3 | 1 | 30%
CCCCNC(=O)C(c1ccc(-c2ccccc2)cc1)N(CCN1CCOCC1)C(=O)CCCCCN1C(=O)NC(c2ccc([N+](=O)[O-])cc2)C(C(=O)OCc2ccccc2)=C1C (configuration not stated) | 1 | 2.3 | 0.74 | 1 | 200 nM | -1.3 | 1 | -1.1 | > 50% | -1.6 | 4.7 | > 10000 nM | > 10000 nM | -1.6 | -2.6 | 0.73 | 
CC(=O)O[C@H]1C(=O)[C@@]2(C)[C@H]([C@H](OC(=O)c3ccccc3)[C@]3(O)C[C@H](OC(=O)[C@H](O)[C@@H](NC(=O)c4ccccc4)c4ccccc4)C(C)=C1C3(C)C)[C@]1(OC(C)=O)CO[C@@H]1C[C@@H]2O [PACLITAXEL] |  |  |  |  |  |  |  |  |  |  |  | 13.7 nM | 1 nM |  |  |  | 
CCOC(=O)C1=C(C)N(CCCCCC(=O)O)C(=O)NC1c1cccc([N+](=O)[O-])c1 (configuration not stated) | 1.4 | 1.8 | 0.85 | -1.3 | 1600 nM | -1.1 | 0.93 | 1 | > 50% | 1.3 | 1.1 | > 10000 nM | > 10000 nM | 1.3 | 1.1 | 1.01 | 
CCCCCCN(C(=O)CCCCCN1C(=O)NC(c2ccc(-c3ccccc3)cc2)C(C(=O)OCc2ccccc2)=C1C)C(C(=O)NCCCC)C1CCCCC1 (configuration not stated) | 2.3 | 2.9 | 0.95 | 1.1 | 1100 nM | -1.5 | 0.97 | 1.2 | > 50% | -1.7 | 2.8 | > 10000 nM | > 10000 nM | -1.7 | -1.3 | 0.74 | 
CCCCN1C(=O)NC(c2ccc(OC)cc2)C(C(=O)OCc2ccccc2)=C1C (configuration not stated) | 4.5 | 7.2 | 0.8 | 1.1 | 200 nM | -1.1 | 0.95 | 1 | > 50% |  | 4.5 | > 10000 nM | > 10000 nM | 2.3 | -1.1 | 0.92 | 
COC(=O)c1cc(-c2ccccc2)n(CCNC(=O)CCCCCN2C(=O)NC(c3ccc(-c4ccccc4)cc3)C(C(=O)OCc3ccccc3)=C2C)c1C (configuration not stated) | 3.5 | 2.7 | 0.72 | 1.5 | 50 nM | -1.1 | 1.2 | -6.5 | > 50% |  | 5.3 | > 10000 nM | > 10000 nM | 13.3 | -1.7 | 1.01 | 30%
